The source of these data is ChEMBL document CHEMBL1134611, “Agonist activity at the kinin B1 receptor: structural requirements of the central tetrapeptide” (J Med Chem, 2001).

Calls of active or inactive are those of the source. The calls are words filed in the database; no cut-off is given here. Numbered stars: 1 amine (or outer) side, 2 acyl side, 3 side chain; on linkers, the order of the positions; unused ones are H or OH. Square brackets hold non-standard residues; d marks the D form. Peptide text beside a SMILES is read from it. X2 = O=C(C1(N[*:1])CCCCCCCCCCC1)[*:2]; X1 = O=C(C1(N[*:1])CCCCCCCC1)[*:2]; 12Ado = NCCCCCCCCCCCC(=O)O; Ac8c = NC1(C(=O)O)CCCCCCC1; Ac7c = NC1(C(=O)O)CCCCCC1; Ac6c = NC1(C(=O)O)CCCCC1

The target of the first test is T1, B1 bradykinin receptor (Rattus norvegicus) (UniProt P97583).
T1 sequence (whole entry): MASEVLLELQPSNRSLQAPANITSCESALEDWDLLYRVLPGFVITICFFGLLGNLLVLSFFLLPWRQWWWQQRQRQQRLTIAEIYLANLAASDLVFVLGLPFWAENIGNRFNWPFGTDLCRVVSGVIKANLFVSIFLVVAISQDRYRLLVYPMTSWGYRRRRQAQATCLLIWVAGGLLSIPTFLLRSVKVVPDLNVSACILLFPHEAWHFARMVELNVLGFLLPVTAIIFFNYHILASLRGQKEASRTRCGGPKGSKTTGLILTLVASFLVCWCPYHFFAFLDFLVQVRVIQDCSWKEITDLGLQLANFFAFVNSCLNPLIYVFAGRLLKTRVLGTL
The experiment in a line: Agonistic activity against Bradykinin receptor B1 of rat ileum longitudinal smooth muscle. It counts as functional, tissue-based. In short, it runs like this:
(§1)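 Rat ileum longitudinal muscle-myenteric plexus strips in oxygenated (95% O2, 5% CO2) Krebs' solution with indomethacin and guanethidine (3 µM each), chlorpheniramine and atropine (1 µM each). Cumulative concentration-response curves of contraction, run with thiorphan, bestatin and captopril (1 µM each). pD2 = -log molar agonist concentration giving 50% of maximal effect; mean ± SEM, 4-10 experiments.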
`NCCCC[C@H](N)C(=O)N[C@@H](CCCN=C(N)N)C(=O)NCC(=O)NC1(C(=O)NCC(=O)N[C@@H](CO)C(=O)N2CCC[C@H]2C(=O)N[C@@H](Cc2ccccc2)C(=O)O)CCCCC1` (H-KRG[Ac6c]GSPF-OH) returned a pD2 of 5.1. Still for that read-out and setting: with `NCCCC[C@H](N)C(=O)N[C@@H](CCCN=C(N)N)C(=O)NCC(=O)NC1(C(=O)NCC(=O)N[C@@H](CO)C(=O)N2CCC[C@H]2C(=O)N[C@@H](Cc2ccccc2)C(=O)O)CCCCCC1` (H-KRG[Ac7c]GSPF-OH) the figure was 5.4; with `NCCCC[C@H](N)C(=O)N[C@@H](CCCN=C(N)N)C(=O)NCC(=O)NC1(C(=O)NCC(=O)N[C@@H](CO)C(=O)N2CCC[C@H]2C(=O)N[C@@H](Cc2ccccc2)C(=O)O)CCCCCCC1` (H-KRG[Ac8c]GSPF-OH), 5.7; with `NCCCC[C@H](N)C(=O)N[C@@H](CCCN=C(N)N)C(=O)NCC(=O)NC1(C(=O)NCC(=O)N[C@@H](CO)C(=O)N2CCC[C@H]2C(=O)N[C@@H](Cc2ccccc2)C(=O)O)CCCCCCCC1` (H-KRG[X1]GSPF-OH), 5.4. Same read-out and setting: with `NCCCC[C@H](N)C(=O)N[C@@H](CCCN=C(N)N)C(=O)NCC(=O)NC1(C(=O)NCC(=O)N[C@@H](CO)C(=O)N2CCC[C@H]2C(=O)N[C@@H](Cc2ccccc2)C(=O)O)CCCCCCCCCCC1` (H-KRG[X2]GSPF-OH) the figure was 5.5; with `NCCCC[C@H](N)C(=O)N[C@@H](CCCN=C(N)N)C(=O)NCCCCCCCCCCCC(=O)N[C@@H](CO)C(=O)N1CCC[C@H]1C(=O)N[C@@H](Cc1ccccc1)C(=O)O` (H-KR[12Ado]SPF-OH), 6.

In another test the target is T1, B1 bradykinin receptor (Rattus norvegicus). Nature of the test: Agonistic activity against Bradykinin receptor B1 of rat ileum longitudinal smooth muscle; Inactive. It counts as functional, tissue-based. In short, it runs like this:
as §1
Consider `NCCCC[C@H](N)C(=O)N[C@@H](CCCN=C(N)N)C(=O)NC1(C(=O)N[C@@H](CO)C(=O)N2CCC[C@H]2C(=O)N[C@@H](Cc2ccccc2)C(=O)O)CCCCCC1` (H-KR[Ac7c]SPF-OH), for which the IA entry is “inactive”.

Regarding H-KRGGGSPF-OH, the IA result is “inactive”.
